The results in this text go back to ChEMBL document CHEMBL2401663, “(Biphenyl-4-yl)methylammonium chlorides: potent anticonvulsants that modulate Na+ currents” (J Med Chem, 2013).

Molecules are shown by their SMILES. Activity calls are given as the source filed them. The rule behind the calls is not given here. Some results are limits rather than exact numbers.

In general, ED50 refers to the midpoint of the dose-response relation. A word on the TD50: it is the 50% point of the dose-response relation for the toxic effect studied. The term IC50 denotes the point on the concentration scale where inhibition reaches its midpoint.

The test system of series [1] is Rattus norvegicus. In words: Anticonvulsant activity against po dosed albino Sprague-Dawley rat after 5 hrs by maximal electroshock seizure test. Type of series: functional. In short, it runs like this:
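Male albino Sprague-Dawley rats given compound orally under the NIH Anticonvulsant Screening Program, then challenged by maximal electroshock.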
Background: In the maximal electroshock model the usual endpoint is tonic extension of the hind limbs.

Series [2] concerns Mus musculus. In words: Anticonvulsant activity against ip dosed albino CF1 mouse after 1 hr by maximal electroshock seizure test. Type of series: functional.
Series [3] in a line: Toxicity in po dosed albino Sprague-Dawley rat assessed as behavioral toxicity. Type of series: organism-based. The note with it: in vivo. In short, it runs like this: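 Neurological impairment was scored as behavioral toxicity in male albino Sprague-Dawley rats dosed orally, NIH Anticonvulsant Screening Program. The median impairing dose (TD50, mg/kg) was taken at the time of peak effect.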

Series [4] is described as follows: Inhibition of Na+ channel in mouse CAD cells assessed as slow inactivation by whole cell voltage clamp technique. Type of series: cell-based. In short, it runs like this: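 CAD cells (Ham's F12/EMEM, 8% FBS, 37 °C, 5% CO2) by whole-cell voltage clamp at room temperature. Na+ channel slow inactivation measured at −50 mV; IC50 is the concentration at which half of the channels reach a slow-inactivated state.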

Series [5] concerns Rattus norvegicus. Kind of series: Anticonvulsant activity against po dosed albino Sprague-Dawley rat after 0.25 to 4 hrs by maximal electroshock seizure test. Type of series: functional. In short, it runs like this: (§1)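 Male albino Sprague-Dawley rats dosed ip or orally under the NIH Anticonvulsant Screening Program, tested by maximal electroshock seizure.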
The nature of series [6]: Toxicity in ip dosed albino CF1 mouse after 0.25 to 4 hrs by rotorod test. Type of series: organism-based. As to conditions: in vivo. (In general: The rotarod test checks motor coordination on a turning rod.)
Series [7] concerns Rattus norvegicus. Kind of series: Anticonvulsant activity against ip dosed albino Sprague-Dawley rat after 0.25 to 0.5 hrs by maximal electroshock seizure test. Type of series: functional. In short, it runs like this: as §1
Series [8] deals with Mus musculus. Kind of series: Anticonvulsant activity against ip dosed albino CF1 mouse after 0.5 to 4 hrs by 6 Hz psychomotor seizure test. Type of series: functional.
Series [9] deals with Mus musculus. In words: Anticonvulsant activity against ip dosed albino CF1 mouse after 0.25 to 2 hrs by subcutaneous pentylenetetrazol test. Type of series: functional.
Series [10] in a line: Toxicity in po dosed albino Sprague-Dawley rat assessed as behavioral toxicity after 0.25 to 4 hrs. Type of series: organism-based. As to conditions: in vivo. In short, it runs like this: (§2)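 Male albino Sprague-Dawley rats dosed ip or orally, scored for behavioral toxicity (neurological impairment). TD50 is in mg/kg, taken at the time of peak effect.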
Series [11] in a line: Toxicity in ip dosed albino Sprague-Dawley rat assessed as behavioral toxicity after 0.25 to 0.5 hrs. The note with it: in vivo. Type of series: organism-based. In short, it runs like this: as §2
In series [12] the test system is Mus musculus. Kind of series: Anticonvulsant activity against ip dosed albino CF1 mouse after 0.25 to 1 hr by maximal electroshock seizure test. Type of series: functional.
The test system of series [13] is Rattus norvegicus. Kind of series: Anticonvulsant activity against ip dosed albino Sprague-Dawley rat after 0.25 to 2 hrs by maximal electroshock seizure test. Type of series: functional. In short, it runs like this: as §1
The test system of series [14] is Mus musculus. Kind of series: Anticonvulsant activity against ip dosed albino CF1 mouse after […] by subcutaneous pentylenetetrazol test. Type of series: functional.
Series [15] concerns Mus musculus. In words: Anticonvulsant activity against ip dosed albino CF1 mouse after […] by maximal electroshock seizure test. Type of series: functional.
Series [16] concerns Mus musculus. In words: Toxicity in ip dosed albino CF1 mouse after […] by rotorod test. As to conditions: in vivo. Type of series: organism-based.
Series [17] deals with Mus musculus. Kind of series: Anticonvulsant activity against ip dosed albino CF1 mouse after 0.25 to 1 hr by 6 Hz psychomotor seizure test. Type of series: functional.
A short description of series [18]: Toxicity in ip dosed albino Sprague-Dawley rat assessed as behavioral toxicity after 0.25 to 4 hrs. Type of series: organism-based. The note with it: in vivo. In short, it runs like this:
as §2

For series [19], the system named is Rattus norvegicus. In words: Anticonvulsant activity against ip dosed albino Sprague-Dawley rat after 0.25 to 4 hrs by maximal electroshock seizure test. Type of series: functional. In short, it runs like this:
as §1

Series [20] has as its system Mus musculus. In words: Anticonvulsant activity against ip dosed albino CF1 mouse after 2 hrs by 6 Hz psychomotor seizure test. Type of series: functional.
Series [21] deals with Mus musculus. In words: Anticonvulsant activity against ip dosed albino CF1 mouse after 0.5 to 2 hrs by maximal electroshock seizure test. Type of series: functional.
Series [22] deals with Mus musculus. In words: Anticonvulsant activity against ip dosed albino CF1 mouse after 0.25 to 4 hrs by subcutaneous pentylenetetrazol test. Type of series: functional.
Series [23] deals with Mus musculus. Kind of series: Toxicity in ip dosed albino CF1 mouse after 0.5 to 2 hrs by rotorod test. The note with it: in vivo. Type of series: organism-based.
The subject of series [24] is Mus musculus. Kind of series: Anticonvulsant activity against ip dosed albino CF1 mouse after 0.5 to 2 hrs by 6 Hz psychomotor seizure test. Type of series: functional.
Series [25] has as its system Mus musculus. Kind of series: Anticonvulsant activity against ip dosed albino CF1 mouse after 0.5 hrs by maximal electroshock seizure test. Type of series: functional.
The subject of series [26] is CAD. Kind of series: Inhibition of Na+ channel in mouse CAD cells assessed as fast inactivation by whole cell voltage clamp technique. Type of series: cell-based. In short, it runs like this: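 Steady-state fast inactivation in CAD cells by whole-cell voltage clamp at room temperature. Cells held at −80 mV, given 500-ms prepulses from −120 to −10 mV in 10-mV steps, then a 20-ms step to 0 mV. Curves fitted with a single Boltzmann; V1/2 shift compared with 0.1% DMSO by ANOVA and Dunnett's test. Mean ± SEM.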

Series [27] concerns CAD. In words: Inhibition of Na+ channel in mouse CAD cells assessed as frequency-dependent inactivation at 10 uM by whole cell voltage clamp technique relative to control. Type of series: cell-based. In short, it runs like this: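 Frequency (use)-dependent inhibition of Na+ currents in CAD cells by whole-cell voltage clamp at room temperature. Current trend and amplitude at 10 μM compared with control.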

On to `CCC1(c2ccccc2)C(=O)NC(=O)NC1=O` [PHENOBARBITAL], for which the ED50 in series [1] was found to be 9.1 mg/kg; in series [2], 22 mg/kg.

Turning to `COC[C@@H](NC(C)=O)C(=O)NCc1ccccc1` [LACOSAMIDE], in series [3], the TD50 is greater than 500 mg/kg. The IC50 in series [4] is 85 µM.

In the case of `Cl.NCc1ccc(-c2cccc(Cl)c2)cc1`, the ED50 was greater than 30 mg/kg in [5]; 65 mg/kg in series [7]; less than 100 mg/kg in series [8]; less than 100 mg/kg in [9]; less than 100 mg/kg in [12]. Further, the TD50 in series [6] was greater than 100 mg/kg; in series [10], greater than 30 mg/kg; in series [11], 65 mg/kg.

As for `Cl.NCc1ccc(-c2ccccc2OC(F)(F)F)cc1`, the ED50 in series [5] was greater than 30 mg/kg; in [13], less than 30 mg/kg; in series [14], greater than 120 mg/kg; in series [15] it was 40 mg/kg; in series [17], less than 50 mg/kg. Also, the TD50 in series [10] is greater than 30 mg/kg; in [16] it was 72 mg/kg; in series [18], greater than 30 mg/kg.

`CCCC(CCC)C(=O)O` [VALPROIC ACID] registered an ED50 in series [15] of 270 mg/kg.

In the case of `Cl.NCc1ccc(-c2ccc(OC(F)(F)F)cc2)cc1`, the median effective dose (ED50) in [5] is greater than 30 mg/kg; in series [19] it was greater than 30 mg/kg; in series [20] it was less than 100 mg/kg; in [21] it was 50 mg/kg; in series [22], greater than 50 mg/kg. Further, the TD50 was greater than 50 mg/kg in [6], greater than 30 mg/kg in [10] and greater than 30 mg/kg in series [18].

In the case of `COC(=O)c1cccc(-c2ccc(CN)cc2)c1.Cl`, the ED50 in series [5] is greater than 30 mg/kg; in series [19] it was greater than 30 mg/kg; in [24], greater than 300 mg/kg; in series [25] it was 100 mg/kg. Further, the figures for the TD50 in series [23], in series [10] and in series [18] were 100 mg/kg, greater than 30 mg/kg and greater than 30 mg/kg, respectively.

In the case of `NCc1ccc(OCc2cccc(F)c2)cc1`, the inhibition entry in series [26] and in series [27] was “Active” throughout. In addition, in series [4], the IC50 stood at 2.1 µM.
